# From ChEMBL document CHEMBL2086304, “Synthesis and in vitro antimycobacterial and isocitrate lyase inhibition properties of novel 2-methoxy-2'-hydroxybenzanilides, their thioxo analogues and benzoxazoles” (Eur J Med Chem, 2012)
# Experiments:
# Mycobacterium kansasii [1] = experiment: Antimycobacterial activity against Mycobacterium kansasii 6509/96 clinical isolate after 7 days by micromethod; format: functional; conditions: 6509/96, 168 h
# Procedure, shortened: (§1)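 Inocula: M. tuberculosis My 331/88 at 10^-3 dilution, M. avium My 330/88 at 10^-5, M. kansasii My 235/80 and clinical isolate 6509/96 at 10^-4. Compounds added in DMSO at 1000 down to 0.5 (twofold series). Read at 14 and 21 days, plus 7 days for M. kansasii. MIC taken as lowest concentration inhibiting growth.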
# Mycobacterium avium [2] = experiment: Antimycobacterial activity against isoniazid resistance Mycobacterium avium 330/88 after 14 days by micromethod; format: functional; conditions: 330/88, 336 h; procedure, shortened: as §1
# HepG2 = experiment: Cytotoxicity against human HepG2 cells after 24 hrs by CellTiter-96 cell viability assay; format: functional, cell-based; conditions: HepG2, 24 h
# Procedure, shortened: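 Hep G2 human hepatic cells (passage 12), 10,000 per well, grown 24 h at 37 °C, 5% CO2 in MEM with 1% glutamine, 10% FBS and 1% nonessential amino acids. Compounds in DMSO at eight increasing concentrations, quadruplicate, 24 h at 37 °C. Kit reagent added, 1.5 h at 37 °C, absorbance 490 nm. IC50 is the concentration reducing viability to 50% of control.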
# [3] = tested on: Mycobacterium tuberculosis; experiment: Antimycobacterial activity against Mycobacterium tuberculosis 331/88 after 21 days by micromethod; format: functional; conditions: 331/88, 504 h; procedure, shortened: as §1
# [4] = target: T1, Isocitrate lyase (Mycobacterium tuberculosis) (UniProt P9WKK7); experiment: Inhibition of Mycobacterium tuberculosis H37Rv isocitrate lyase expressed in Escherichia coli HB101 at 10 umol/L
# T1 sequence (whole entry): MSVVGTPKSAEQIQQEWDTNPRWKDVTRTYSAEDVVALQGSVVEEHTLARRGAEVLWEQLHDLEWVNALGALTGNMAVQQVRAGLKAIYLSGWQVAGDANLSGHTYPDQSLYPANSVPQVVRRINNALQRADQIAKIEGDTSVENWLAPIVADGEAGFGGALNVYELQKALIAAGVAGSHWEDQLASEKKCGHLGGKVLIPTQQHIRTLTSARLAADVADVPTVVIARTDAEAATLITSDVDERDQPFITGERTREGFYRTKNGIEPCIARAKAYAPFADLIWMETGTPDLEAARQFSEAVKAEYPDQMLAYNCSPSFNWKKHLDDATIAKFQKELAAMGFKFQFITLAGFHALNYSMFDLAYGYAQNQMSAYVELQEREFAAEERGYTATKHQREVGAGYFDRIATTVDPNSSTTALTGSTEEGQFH
# Procedure, shortened: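 Isocitrate lyase assayed per Dixon–Kornberg in 96-well format. Buffer: 50 mmol/L KH2PO4, 4 mmol/L MgCl2, 4 mmol/L phenylhydrazine, 12 mmol/L cysteine, pH 7.0. Glyoxylate phenylhydrazone read at 324 nm. Compounds added in DMSO, with DMSO-alone inhibition subtracted.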
# [5] = Selectivity index, ratio of IC50 for human HepG2 cells to MIC for Mycobacterium tuberculosis 331/88 after 14 days; format: functional
# Procedure, shortened: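 Cytotoxicity in Hep G2 cells (passage 12), 10,000 cells/well, in MEM with 10% FBS, 1% glutamine and 1% nonessential amino acids. Cells preincubated 24 h, 37 °C, 5% CO2. Compounds in DMSO at eight concentrations in quadruplicate, 24 h. MTS-type reagent added for 1.5 h, A490 read, IC50 taken at 50% viability. SI = this IC50 over the 14-day M. tuberculosis MIC.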
# Mycobacterium kansasii [6] = experiment: Antimycobacterial activity against isoniazid resistance Mycobacterium kansasii 225/80 after 21 days by micromethod; format: functional; conditions: 225/80, 504 h
# Mycobacterium avium [7] = experiment: Antimycobacterial activity against isoniazid resistance Mycobacterium avium 330/88 after 21 days by micromethod; format: functional; conditions: 330/88, 504 h; procedure, shortened: as §1
# Mycobacterium kansasii [8] = experiment: Antimycobacterial activity against isoniazid resistance Mycobacterium kansasii 225/80 after 7 days by micromethod; format: functional; conditions: 225/80, 168 h
# Mycobacterium kansasii [9] = experiment: Antimycobacterial activity against Mycobacterium kansasii 6509/96 clinical isolate after 21 days by micromethod; format: functional; conditions: 6509/96, 504 h; procedure, shortened: as §1
# [10] = tested on: Mycobacterium tuberculosis; experiment: Antimycobacterial activity against Mycobacterium tuberculosis 331/88 after 14 days by micromethod; format: functional; conditions: 331/88, 336 h; procedure, shortened: as §1
# Mycobacterium kansasii [11] = experiment: Antimycobacterial activity against Mycobacterium kansasii 6509/96 clinical isolate after 14 days by micromethod; format: functional; conditions: 6509/96, 336 h; procedure, shortened: as §1
# Mycobacterium kansasii [12] = experiment: Antimycobacterial activity against isoniazid resistance Mycobacterium kansasii 225/80 after 14 days by micromethod; format: functional; conditions: 225/80, 336 h
structure (smiles),measurement,setting,value
COc1cc(Cl)ccc1C(=O)Nc1cc(Br)ccc1O,MIC,Mycobacterium kansasii [1],62.5 µM
same,MIC,Mycobacterium avium [2],62.5 µM
same,IC50,HepG2,5.63 µM
same,MIC,[3],125 µM
same,inhibition,[4],0%
same,Selectivity Index,[5],0.05
same,MIC,Mycobacterium kansasii [6],62.5 µM
same,MIC,Mycobacterium avium [7],62.5 µM
same,MIC,Mycobacterium kansasii [8],62.5 µM
same,MIC,Mycobacterium kansasii [9],62.5 µM
same,MIC,[10],125 µM
same,MIC,Mycobacterium kansasii [11],62.5 µM
same,MIC,Mycobacterium kansasii [12],62.5 µM
COc1cc(Cl)ccc1C(=S)Nc1ccc(Br)cc1O,MIC,Mycobacterium kansasii [1],16 µM
same,MIC,Mycobacterium avium [2],32 µM
same,IC50,HepG2,3.88 µM
same,MIC,[3],32 µM
same,inhibition,[4],10%
same,Selectivity Index,[5],0.24
same,MIC,Mycobacterium kansasii [6],62.5 µM
same,MIC,Mycobacterium avium [7],32 µM
same,MIC,Mycobacterium kansasii [8],16 µM
same,MIC,Mycobacterium kansasii [9],32 µM
same,MIC,[10],16 µM
same,MIC,Mycobacterium kansasii [11],32 µM
same,MIC,Mycobacterium kansasii [12],32 µM
COc1cc(Cl)ccc1C(=S)Nc1cc(Cl)c(Cl)cc1O,MIC,Mycobacterium kansasii [1],16 µM
same,MIC,Mycobacterium avium [2],62.5 µM
same,IC50,HepG2,3.16 µM
same,MIC,[3],32 µM
same,inhibition,[4],0%
same,Selectivity Index,[5],0.1
same,MIC,Mycobacterium kansasii [6],62.5 µM
same,MIC,Mycobacterium avium [7],62.5 µM
same,MIC,Mycobacterium kansasii [8],16 µM
same,MIC,Mycobacterium kansasii [9],62.5 µM
same,MIC,[10],32 µM
same,MIC,Mycobacterium kansasii [11],32 µM
same,MIC,Mycobacterium kansasii [12],32 µM
COc1ccc(Cl)cc1C(=O)Nc1cc(C(F)(F)F)ccc1O,MIC,Mycobacterium kansasii [1],62.5 µM
same,MIC,Mycobacterium avium [2],62.5 µM
same,IC50,HepG2,15.4 µM
same,MIC,[3],250 µM
same,inhibition,[4],0%
same,Selectivity Index,[5],0.06
same,MIC,Mycobacterium kansasii [6],62.5 µM
same,MIC,Mycobacterium avium [7],125 µM
same,MIC,Mycobacterium kansasii [8],32 µM
same,MIC,Mycobacterium kansasii [9],125 µM
same,MIC,[10],250 µM
same,MIC,Mycobacterium kansasii [11],125 µM
same,MIC,Mycobacterium kansasii [12],62.5 µM
COc1ccc(Cl)cc1C(=O)Nc1cc(Br)ccc1O,MIC,Mycobacterium kansasii [1],4 µM
same,MIC,Mycobacterium avium [2],62.5 µM
same,IC50,HepG2,4.09 µM
same,MIC,[3],8 µM
same,inhibition,[4],0%
same,Selectivity Index,[5],0.51
same,MIC,Mycobacterium kansasii [6],8 µM
same,MIC,Mycobacterium avium [7],62.5 µM
same,MIC,Mycobacterium kansasii [8],4 µM
same,MIC,Mycobacterium kansasii [9],8 µM
same,MIC,[10],8 µM
same,MIC,Mycobacterium kansasii [11],8 µM
same,MIC,Mycobacterium kansasii [12],8 µM
COc1ccc(Cl)cc1C(=S)Nc1ccc(Br)cc1O,MIC,Mycobacterium kansasii [1],16 µM
same,MIC,Mycobacterium avium [2],62.5 µM
same,IC50,HepG2,7.6 µM
same,MIC,[3],32 µM
same,inhibition,[4],7%
same,Selectivity Index,[5],0.24
same,MIC,Mycobacterium kansasii [6],62.5 µM
same,MIC,Mycobacterium avium [7],125 µM
same,MIC,Mycobacterium kansasii [8],16 µM
same,MIC,Mycobacterium kansasii [9],32 µM
same,MIC,[10],32 µM
same,MIC,Mycobacterium kansasii [11],32 µM
same,MIC,Mycobacterium kansasii [12],32 µM
COc1cc(Cl)ccc1C(=S)Nc1cc(Br)ccc1O,MIC,Mycobacterium kansasii [1],32 µM
same,MIC,Mycobacterium avium [2],32 µM
same,IC50,HepG2,6.53 µM
same,MIC,[3],32 µM
same,inhibition,[4],0%
same,Selectivity Index,[5],0.2
same,MIC,Mycobacterium kansasii [6],62.5 µM
same,MIC,Mycobacterium avium [7],62.5 µM
same,MIC,Mycobacterium kansasii [8],16 µM
same,MIC,Mycobacterium kansasii [9],62.5 µM
same,MIC,[10],32 µM
same,MIC,Mycobacterium kansasii [11],32 µM
same,MIC,Mycobacterium kansasii [12],32 µM
COc1cc(Cl)ccc1C(=O)Nc1cc(Cl)c(Cl)cc1O,MIC,Mycobacterium kansasii [1],250 µM
same,MIC,Mycobacterium avium [2],> 1000 µM
same,IC50,HepG2,11.5 µM
same,MIC,[3],500 µM
same,inhibition,[4],0%
same,Selectivity Index,[5],0.02
same,MIC,Mycobacterium kansasii [6],500 µM
same,MIC,Mycobacterium avium [7],> 1000 µM
same,MIC,Mycobacterium kansasii [8],500 µM
same,MIC,Mycobacterium kansasii [9],250 µM
same,MIC,[10],500 µM
same,MIC,Mycobacterium kansasii [11],250 µM
same,MIC,Mycobacterium kansasii [12],500 µM
COc1cc(Cl)ccc1C(=S)Nc1ccc(Cl)cc1O,MIC,Mycobacterium kansasii [1],16 µM
same,MIC,Mycobacterium avium [2],32 µM
same,IC50,HepG2,5.11 µM
same,MIC,[3],32 µM
same,inhibition,[4],10%
same,Selectivity Index,[5],0.32
same,MIC,Mycobacterium kansasii [6],62.5 µM
same,MIC,Mycobacterium avium [7],32 µM
same,MIC,Mycobacterium kansasii [8],16 µM
same,MIC,Mycobacterium kansasii [9],32 µM
same,MIC,[10],16 µM
same,MIC,Mycobacterium kansasii [11],32 µM
same,MIC,Mycobacterium kansasii [12],32 µM
COc1cc(Cl)ccc1C(=O)Nc1cc(Cl)ccc1O,MIC,Mycobacterium kansasii [1],16 µM
same,MIC,Mycobacterium avium [2],125 µM
same,IC50,HepG2,87 µM
same,MIC,[3],125 µM
same,inhibition,[4],0%
same,Selectivity Index,[5],0.7
same,MIC,Mycobacterium kansasii [6],125 µM
same,MIC,Mycobacterium avium [7],125 µM
same,MIC,Mycobacterium kansasii [8],125 µM
same,MIC,Mycobacterium kansasii [9],62.5 µM
same,MIC,[10],125 µM
same,MIC,Mycobacterium kansasii [11],62.5 µM
same,MIC,Mycobacterium kansasii [12],125 µM
COc1ccc(Cl)cc1C(=S)Nc1ccc(C(F)(F)F)cc1O,MIC,Mycobacterium kansasii [1],32 µM
same,MIC,Mycobacterium avium [2],32 µM
same,IC50,HepG2,3.69 µM
same,MIC,[3],62.5 µM
same,inhibition,[4],21%
same,Selectivity Index,[5],0.06
same,MIC,Mycobacterium kansasii [6],62.5 µM
same,MIC,Mycobacterium avium [7],62.5 µM
same,MIC,Mycobacterium kansasii [9],62.5 µM
same,MIC,[10],62.5 µM
same,MIC,Mycobacterium kansasii [11],62.5 µM
same,MIC,Mycobacterium kansasii [12],62.5 µM
COc1ccc(Cl)cc1C(=O)Nc1ccc(C(F)(F)F)cc1O,MIC,Mycobacterium kansasii [1],250 µM
same,MIC,Mycobacterium avium [2],62.5 µM
same,IC50,HepG2,4.91 µM
same,MIC,[3],500 µM
same,inhibition,[4],2%
same,Selectivity Index,[5],0.01
same,MIC,Mycobacterium kansasii [6],250 µM
same,MIC,Mycobacterium avium [7],62.5 µM
same,MIC,Mycobacterium kansasii [9],250 µM
same,MIC,[10],500 µM
same,MIC,Mycobacterium kansasii [11],250 µM
same,MIC,Mycobacterium kansasii [12],250 µM
COc1cc(Cl)ccc1C(=S)Nc1ccc(C(F)(F)F)cc1O,MIC,Mycobacterium kansasii [1],32 µM
same,MIC,Mycobacterium avium [2],62.5 µM
same,IC50,HepG2,3.14 µM
same,MIC,[3],62.5 µM
same,inhibition,[4],23%
same,Selectivity Index,[5],0.1
same,MIC,Mycobacterium kansasii [6],62.5 µM
same,MIC,Mycobacterium avium [7],62.5 µM
same,MIC,Mycobacterium kansasii [9],62.5 µM
same,MIC,[10],32 µM
same,MIC,Mycobacterium kansasii [11],62.5 µM
same,MIC,Mycobacterium kansasii [12],62.5 µM
COc1cc(Cl)ccc1C(=O)Nc1ccc(C(F)(F)F)cc1O,MIC,Mycobacterium kansasii [1],250 µM
same,MIC,Mycobacterium avium [2],62.5 µM
same,IC50,HepG2,3.9 µM
same,MIC,[3],250 µM
same,inhibition,[4],7%
same,Selectivity Index,[5],0.02
same,MIC,Mycobacterium kansasii [6],250 µM
same,MIC,Mycobacterium avium [7],62.5 µM
same,MIC,Mycobacterium kansasii [9],250 µM
same,MIC,[10],250 µM
same,MIC,Mycobacterium kansasii [11],250 µM
same,MIC,Mycobacterium kansasii [12],250 µM
